Experimental data pooled from the literature.
Compare with care: the assays were run in different laboratories.
Read-out: metabolic stability

CC(=O)Nc1cc(Nc2cc(NC3CC3)n3ncc(C#N)c3n2)ccc1N1CCC[C@H](O)C1 — scaled CLint (male CD-1 mouse, hepatocytes; 1 µM, serum-free): 511 mL/min/kg
O=C(Nc1cncc(-c2nc3ccccc3s2)c1)c1cc([N+](=O)[O-])c(N2CCNCC2)cc1Cl — scaled CLint (CD-1 mouse, liver microsomes; 1 µM, 1 h, pH 7.4): 10 mL/min/kg
Cc1ccc(F)c2cc(C(=O)N[C@@H]3CCC[C@H](N4CCOCC4)C3)[nH]c12 — scaled CLint (mouse, hepatocytes; 0.5 µM, 1 h): 2170 mL/min/kg
c1ccc(-c2nc(NCc3nccs3)c3ccccc3n2)nc1 — microsomal CLint (mouse, liver microsomes): 224 µL/min/mg
O=C(Nc1ccc(Cl)c(Cl)c1)c1ccc(N2CCNCC2)c([N+](=O)[O-])c1 — scaled CLint (CD-1 mouse, liver microsomes; 1 µM, 1 h, pH 7.4): 12 mL/min/kg
CC(=O)N(C)C1CCN(c2cc(F)cc(NC(=O)c3cc4c(F)ccc(C)c4[nH]3)c2)C1 (centres unmarked) — scaled CLint (mouse, hepatocytes; 0.5 µM, 1 h): 239 mL/min/kg
N#Cc1ccccc1-c1nc(N2CCC(c3ccccn3)C2)c2ccccc2n1 (centres unmarked) — microsomal CLint (mouse, liver microsomes): 717 µL/min/mg
CN[C@@H]1CCCN(c2ccc(Nc3cc(NC4CC4)n4ncc(C#N)c4n3)cc2NC(C)=O)C1 — scaled CLint (male CD-1 mouse, hepatocytes; 1 µM, serum-free): 162 mL/min/kg
Cc1cc(Cl)c(Cl)cc1NC(=O)c1cc([N+](=O)[O-])c(N2CCNCC2)cc1Cl — scaled CLint (CD-1 mouse, liver microsomes; 1 µM, 1 h, pH 7.4): 25 mL/min/kg
c1ccc(-c2nc(Nc3ccn4nccc4c3)c3ccccc3n2)nc1 — microsomal CLint (mouse, liver microsomes): 325 µL/min/mg
CO[C@@H](C[C@H]1C(C)=CC[C@@H]2[C@]3(C)C[C@H](O[C@@H]4O[C@@H](C)[C@H](OC(=O)c5cccc(O)c5)[C@@H](O[C@@H]5O[C@H](CO)[C@@H](O)[C@H](O)[C@H]5NC(C)=O)[C@H]4O)[C@@H](O)C(C)(C)[C@H]3CC[C@]21C)[C@H](N)C(=O)O — hepatocyte CLint (mouse, hepatocytes; 1 µM): 4.69 µL/min/10⁶ cells
